Experimental data from ChEMBL document CHEMBL1629563, “Pharmacokinetic and safety evaluation of BILR 355, a second-generation nonnucleoside reverse transcriptase inhibitor, in healthy volunteers” (Antimicrob Agents Chemother, 2008).

Legend:
Homo sapiens [1] = assay: Toxicity in healthy human assessed as occurrence of fatigue at 25 mg, po administered as single dose coadministered with 100 mg of ritonavir; assay type: organism-based; details: in vivo
Homo sapiens [2] = assay: Toxicity in healthy human assessed as occurrence of neurological eyelid disorder at 100 mg, po administered as single dose relative to control; assay type: organism-based; details: in vivo
Homo sapiens [3] = assay: Toxicity in healthy human assessed as occurrence of herpes simplex at 75 mg, po administered as single dose relative to control; assay type: organism-based; details: in vivo
Homo sapiens [4] = assay: Toxicity in high fat fed healthy human assessed as occurrence of aphthous stomatitis at 50 mg, po administered as single dose coadministered with 100 mg of ritonavir; assay type: organism-based; details: in vivo
[5] = Renal clearance in healthy human at 100 mg, po administered as single dose by high-pressure liquid chromatography-tandem mass spectrometry/mass spectrometry method; assay type: ADME, organism-based, Kidney; details: in vivo, read-out: CL_renal (converted)
[6] = Mean residence time in healthy human at 75 mg, po administered as single dose coadministered with 100 mg of ritonavir; assay type: ADME, organism-based; details: in vivo
[7] = Apparent volume of distribution in terminal phase in healthy human at 75 mg, po administered as single dose; assay type: ADME, organism-based; details: in vivo, read-out: Vz/F
Outline: (§1)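 Single fasting oral dose of BILR 355 in PEG solution with 200 ml tap water, given to healthy males. Standard breakfast came 60-90 min after the dose. EDTA plasma was sampled predose to 144 h, stored below −18°C and assayed by LC-MS/MS after protein precipitation. Noncompartmental analysis gave Vz/F. Vss/F = CL/F·(MRTp.o. − 1/Ka), with Ka from compartmental modelling.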

[8] = Mean residence time in healthy human at 5 mg, po administered as single dose coadministered with 100 mg of ritonavir; assay type: ADME, organism-based; details: in vivo
[9] = Apparent volume of distribution at steady state in healthy human at 5 mg, po administered as single dose; assay type: ADME, organism-based; details: in vivo, read-out: Vss/F; outline: as §1
[10] = Drug excretion in healthy human urine assessed as unchanged drug in high fat fed healthy human at 50 mg, po administered as single dose coadministered with 100 mg of ritonavir by high-pressure liquid chromatography-tandem mass spectrometry/mass spectrometry method; assay type: ADME, organism-based; details: read-out: Drug uptake
Outline: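 Ritonavir 100 mg was given 10 h before and with one oral dose of BILR 355 in PEG solution. Urine was collected by weight as predose blank, then 0-6, 6-24 and 24-72 h, stored at −20°C and assayed by LC-MS/MS. fe = unchanged drug excreted (Ae) as a percentage of dose. Line 50: high-fat breakfast 30 min before dosing.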

Homo sapiens [11] = assay: Ratio of half life in human at 75 mg, po in presence of 100 mg of ritonavir to half life in human at 75 mg, po; assay type: ADME, organism-based; details: in vivo
[12] = Apparent volume of distribution in terminal phase in healthy human at 87.5 mg, po administered as single dose coadministered with 100 mg of ritonavir; assay type: ADME, organism-based; details: in vivo, read-out: Vz/F
Outline: (§2)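 Healthy male volunteers, fasted overnight, got one oral dose of BILR 355 in PEG solution with 200 ml water. Ritonavir 100 mg was given 10 h before and again with the dose. Plasma was sampled (EDTA) from predose to 144 h and assayed by validated LC-MS/MS. Cmax and Vz/F came from noncompartmental analysis. Vss/F = CL/F·(MRTp.o. − 1/Ka), with Ka from compartmental modelling.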

[13] = Half life in healthy human at 12.5 mg, po administered as single dose coadministered with 100 mg of ritonavir; assay type: ADME, organism-based; details: in vivo
[14] = Cmax in healthy human at 5 mg, po administered as single dose by high-pressure liquid chromatography-tandem mass spectrometry/mass spectrometry method; assay type: ADME, organism-based; parameters: dose 5 mg, route oral; details: in vivo; outline: as §1
[15] = Apparent volume of distribution at steady state in healthy human at 62.5 mg, po administered as single dose coadministered with 100 mg of ritonavir; assay type: ADME, organism-based; details: in vivo, read-out: Vss/F; outline: as §2
Homo sapiens [16] = assay: Toxicity in healthy human assessed as occurrence of neurological eyelid disorder at 25 mg, po administered as single dose relative to control; assay type: organism-based; details: in vivo
[17] = Apparent oral clearance in healthy human at 12.5 mg, po administered as single dose; assay type: ADME, organism-based; details: in vivo
Outline: (§3)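 Healthy male volunteers, six active plus two placebo per dose group, single oral dose in PEG solution with 200 ml water after overnight fast; breakfast 60 to 90 min post-dose. EDTA plasma sampled predose to 144 h. Assayed by validated LC-MS/MS after protein precipitation. Noncompartmental analysis, AUC by linear up/log down trapezoidal rule; Vss = CL/F·(MRTp.o. − 1/Ka).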

[18] = AUC (0 to infinity) in healthy human at 12.5 mg, po administered as single dose; assay type: ADME, organism-based; parameters: dose 12.5 mg, route oral, time infinity; details: plasma; outline: as §3
Homo sapiens [19] = assay: Toxicity in healthy human assessed as occurrence of migraine at 1 mg, po administered as single dose relative to control; assay type: organism-based; details: in vivo
[20] = Tmax in healthy human at 62.5 mg, po administered as single dose coadministered with 100 mg of ritonavir; assay type: ADME, organism-based; details: in vivo
[21] = Half life in healthy human at 25 mg, po administered as single dose coadministered with 100 mg of ritonavir; assay type: ADME, organism-based; details: in vivo
[22] = Apparent volume of distribution in terminal phase in healthy human at 5 mg, po administered as single dose; assay type: ADME, organism-based; details: in vivo, read-out: Vz/F; outline: as §1
Homo sapiens [23] = assay: Ratio of AUC (0 to infinity) in human at 12.5 mg, po in presence of 100 mg of ritonavir to AUC (0 to infinity) in human at 12.5 mg, po; assay type: ADME, organism-based; details: in vivo
[24] = AUC (0 to last) in healthy human at 37.5 mg, po administered as single dose coadministered with 100 mg of ritonavir; assay type: ADME, organism-based; parameters: dose 37.5 mg, route oral, time 0 - last; details: plasma
Outline: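 Healthy male volunteers, fasted. Ritonavir 100 mg given 10 h before and again together with single oral BILR 355 in PEG solution. EDTA plasma sampled predose to 144 h. LC-MS/MS assay after protein precipitation. Noncompartmental analysis, AUC by linear up/log down trapezoidal rule; Vss = CL/F·(MRTp.o. − 1/Ka).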

[25] = AUC (0 to infinity) in healthy human at 5 mg, po administered as single dose; assay type: ADME, organism-based; parameters: dose 5 mg, route oral, time infinity; details: plasma; outline: as §3
Homo sapiens [26] = assay: Toxicity in healthy human assessed as occurrence of maculopapular rash at 100 mg, po administered as single dose relative to control; assay type: organism-based; details: in vivo
Homo sapiens [27] = assay: Toxicity in healthy human assessed as occurrence of migraine at 25 mg, po administered as single dose relative to control; assay type: organism-based; details: in vivo
[28] = AUC (0 to last) in healthy human at 25 mg, po administered as single dose; assay type: ADME, organism-based; parameters: dose 25 mg, route oral, time 0 - last; details: plasma; outline: as §3
[29] = Cmax in healthy human at 75 mg, po administered as single dose coadministered with 100 mg of ritonavir by high-pressure liquid chromatography-tandem mass spectrometry/mass spectrometry method; assay type: ADME, organism-based; parameters: dose 75 mg, route oral; details: in vivo; outline: as §2
Homo sapiens [30] = assay: Toxicity in healthy human assessed as occurrence of nausea at 100 mg, po administered as single dose relative to control; assay type: organism-based; details: in vivo
Homo sapiens [31] = assay: Toxicity in healthy human assessed as occurrence of migraine at 12.5 mg, po administered as single dose relative to control; assay type: organism-based; details: in vivo
Homo sapiens [32] = assay: Toxicity in healthy human assessed as occurrence of increase in alanine aminotransferase level at 100 mg, po administered as single dose relative to control; assay type: organism-based; details: in vivo
Homo sapiens [33] = assay: Toxicity in healthy human assessed as occurrence of palpitations at 50 mg, po administered as single dose relative to control; assay type: organism-based; details: in vivo

Q: With `CCN1c2ncc(CCOc3cc[n+]([O-])c4ccccc34)cc2C(=O)N(C)c2cccnc21` [BILR 355] as the molecule, how does the Activity (Homo sapiens [1]) read?
A: The Activity was 0%.

Q: What about the Activity (Homo sapiens [2]) of the same molecule?
A: Its Activity is 0%.

Q: What about the Activity (Homo sapiens [3]) of the same molecule?
A: The Activity was 0%.

Q: And the Activity (Homo sapiens [4])?
A: Its Activity is 0%.

Q: What about the CL renal [5] of the same molecule?
A: The CL renal was 9.85 mL/min.

Q: And the MRT [6]?
A: The MRT was 17.4 h.

Q: And the Vd/F [7]?
A: Its Vd/F is 832 L.

Q: And the MRT [8]?
A: The MRT was 24.8 h.

Q: What about the Vd/F [9] of the same molecule?
A: Its Vd/F is 1020 L.

Q: What about the dose excreted [10] of the same molecule?
A: Its dose excreted is 4.62%.

Q: What about the Ratio (Homo sapiens [11]) of the same molecule?
A: Its Ratio is 5.4.

Q: What about the Vd/F [12] of the same molecule?
A: Its Vd/F is 114 L.

Q: And the half-life [13]?
A: The half-life was 15.9 h.

Q: What about the Cmax [14] of the same molecule?
A: Its Cmax is 4.36 ng/mL.

Q: What about the Vd/F [15] of the same molecule?
A: The Vd/F was 113 L.

Q: And the Activity (Homo sapiens [16])?
A: The Activity was 0%.

Q: What about the CL/F [17] of the same molecule?
A: The CL/F was 4100 mL/min.

Q: What about the AUC(0-inf) [18] of the same molecule?
A: Its AUC(0-inf) is 71.8 ng·h/mL.

Q: And the Activity (Homo sapiens [19])?
A: Its Activity is 0%.

Q: What about the Tmax [20] of the same molecule?
A: The Tmax was 0.7 h.

Q: What about the half-life [21] of the same molecule?
A: Its half-life is 11.5 h.

Q: And the Vd/F [22]?
A: The Vd/F was 956 L.

Q: What about the Ratio (Homo sapiens [23]) of the same molecule?
A: The Ratio was 31.

Q: And the AUC(0-t) [24]?
A: Its AUC(0-t) is 5800 ng·h/mL.

Q: And the AUC(0-inf) [25]?
A: Its AUC(0-inf) is 36.3 ng·h/mL.

Q: What about the Activity (Homo sapiens [26]) of the same molecule?
A: The Activity was 0%.

Q: And the Activity (Homo sapiens [27])?
A: The Activity was 0%.

Q: And the AUC(0-t) [28]?
A: Its AUC(0-t) is 128 ng·h/mL.

Q: And the Cmax [29]?
A: The Cmax was 812 ng/mL.

Q: And the Activity (Homo sapiens [30])?
A: The Activity was 0%.

Q: What about the Activity (Homo sapiens [31]) of the same molecule?
A: Its Activity is 0%.

Q: What about the Activity (Homo sapiens [32]) of the same molecule?
A: Its Activity is 0%.

Q: And the Activity (Homo sapiens [33])?
A: Its Activity is 0%.
